Consider 23 compounds from ChEMBL document CHEMBL1125676, “Synthesis and structure-activity studies of alkyl-substituted gamma-butyrolactones and gamma-thiobutyrolactones: ligands for the picrotoxin receptor” (J Med Chem, 1991).

Data set [1] in a line: Neurotoxic effects by rotarod test in mice. The class given is ADME, organism-based. Conditions: mouse, in vivo. The gist of the method: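 Rotorod test in mice after ip dosing in 30% polyethylene glycol (0.01 mL/g). TD50 from log probit analysis of dose–response data.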
A general note: The rotarod test checks motor coordination on a turning rod.

Data set [2] is filed under the species Mus musculus. In words: Anticonvulsant activity in mice by maximal electroshock test. It is filed as functional. The gist of the method: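 Maximal electroshock applied through corneal electrodes after 0.9% NaCl drops on the eyes. Compound given ip in 30% polyethylene glycol (0.01 mL/g). Protection defined as no tonic hind-limb extension past 90°. ED50 from log probit analysis of dose–response data.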
(In general: The maximal electroshock test induces tonic seizures with an electrical stimulus.)

Data set [3] has as its target GABA-A receptor; anion channel. As to the kind of experiment: Binding affinity to picrotoxin site of Gamma-aminobutyric acid receptor using [35S]TBPS as radioligand. It is filed as protein-complex assay, Rattus norvegicus. The gist of the method: (§1)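 Rat cerebral cortex membranes (female Sprague–Dawley) washed and held in 50 mM Tris-citrate pH 7.5. [35S]TBPS at 2 nM final, in NaBr. Incubated in triplicate for 90 min at 25 °C, then filtered and scintillation counted. Nonspecific binding with 10 μM TBPS or 100 μM picrotoxinin. IC50 by log probit from ≥5 concentrations; mean ± SEM of three experiments.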

Data set [4] is filed under the species Mus musculus. In words: Anticonvulsant activity in mice by inhibition of pentylenetetrazole induced seizures. The class given is functional.
In data set [5] the target is GABA-A receptor; anion channel. In words: Binding affinity to picrotoxin site of the Gamma-aminobutyric acid receptor was measured using [35S]TBPS as radioligand. It is filed as protein-complex assay. The gist of the method:
as §1

Data set [6] is filed under the species Mus musculus. As to the kind of experiment: Convulsant potency was determined by measuring the ability to produce seizures in mice. The class given is functional. The gist of the method: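 Compound given ip in 30% polyethylene glycol (0.01 mL/g body weight). Mice observed for 30 min for seizure activity. Value is the CD50 for clonic convulsions, from log probit analysis; 95% fiducial limits given.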

Data set [7] has as its system Mus musculus. In words: Concentration of brain at 20 min was determined after the compound was administered intraperitoneally at a dose 259 mg/kg in mice. The class given is functional. The conditions noted are these: route intraperitoneal. The gist of the method:
(§2)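 Female CF-1 mice dosed ip and decapitated at the set time, n = 3. Cerebral cortex frozen and homogenized at 4 °C in chloroform:methanol 2:1 with an internal standard. Lower phase analysed by capillary GC-FID with splitless injection. Concentration taken from the ratio to the internal standard, corrected for detector response and wet weight. Mean ± SEM.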

Data set [8] relates to Mus musculus. As to the kind of experiment: Concentration of brain at 30 min was determined after the compound was administered intraperitoneally at a dose 259 mg/kg in mice. The conditions noted are these: route intraperitoneal. The class given is functional. The gist of the method: as §2
Data set [9] deals with Mus musculus. As to the kind of experiment: Concentration of brain at 10 min was determined after the compound was administered intraperitoneally at a dose 259 mg/kg in mice. The conditions noted are these: route intraperitoneal. It is filed as functional. The gist of the method:
as §2

The test system of data set [10] is Mus musculus. In words: Concentration of brain at 40 min was determined after the compound was administered intraperitoneally at a dose 259 mg/kg in mice. It is filed as functional. The conditions noted are these: route intraperitoneal.
For data set [11], the system named is Mus musculus. In words: Concentration of brain at 5 min was determined after the compound was administered intraperitoneally at a dose 259 mg/kg in mice. The conditions noted are these: route intraperitoneal. It is filed as functional. In a few lines: as §2

For `CC(C)(C)C1CCOC1=O` (stereo not given), the TD50 in [1] was more than 500 mg/kg. Moreover, the ED50 in the data set filed under Mus musculus [2] came out at 375 mg/kg; in the data set listed under Mus musculus [4], 145 mg/kg. Besides, the IC50 in [3] stood at 990 µM.
The compound `CC(C)C1CCOC1=O` (stereo not given) had a TD50 in data set [1] of more than 400 mg/kg. Besides, the IC50 in [5] was found to be 2000 µM. The ED50 was more than 400 mg/kg in the data set filed under Mus musculus [2] and 150 mg/kg in the data set listed under Mus musculus [4].
With `CC1(C)CCOC1=O`, in data set [1], the TD50 is more than 500 mg/kg. Also, the ED50 in the data set listed under Mus musculus [2] and in the data set listed under Mus musculus [4] was more than 500 mg/kg each time. This compound had an IC50 in [3] of 9200 µM.
With `CC1CCOC1=O` (stereo not given), the TD50 in [1] is more than 500 mg/kg. Also, in data set [5], the IC50 was more than 10000 µM. In addition, the ED50 in the data set filed under Mus musculus [2] and in the data set filed under Mus musculus [4] was more than 500 mg/kg throughout.
For the compound `CC(C)(C)C1CCSC1=O` (stereo not given), in [1], the TD50 was more than 500 mg/kg. The IC50 in data set [5] was 190 µM. For the same compound, the ED50 is more than 500 mg/kg in the data set filed under Mus musculus [2] and 244 mg/kg in the data set filed under Mus musculus [4].
Consider `CCC1CCOC1=O` (stereo not given), for which the TD50 in data set [1] is more than 500 mg/kg. Moreover, the ED50 in the data set listed under Mus musculus [2] and in the data set listed under Mus musculus [4] was more than 500 mg/kg in each case. This compound also gave an IC50 in data set [3] of 8500 µM.
With `CC1CCSC1=O` (stereo not given), the IC50 in data set [5] is 4400 µM. Also, the ED50 in the data set listed under Mus musculus [2] and in the data set filed under Mus musculus [4] was 91 mg/kg each time.
Consider `CC(C)C1(C)CCSC1=O` (stereo not given), for which the TD50 in data set [1] was more than 500 mg/kg. The compound also had an IC50 in [5] of 140 µM. The median effective dose (ED50) in the data set filed under Mus musculus [2] was more than 500 mg/kg; in the data set listed under Mus musculus [4], 154 mg/kg.
In data set [1], `CC(C)C1CCSC1=O` (stereo not given) registered a TD50 of more than 500 mg/kg. For the same compound, the values for the ED50 in the data set listed under Mus musculus [2] and in the data set listed under Mus musculus [4] were more than 500 mg/kg and 145 mg/kg, respectively. In addition, the IC50 in data set [3] came out at 260 µM.
Consider `CCC1CCSC1=O` (stereo not given), for which the TD50 in data set [1] is more than 500 mg/kg. Moreover, the IC50 in [5] was found to be 1500 µM. Besides, the ED50 came out at 232 mg/kg in the data set listed under Mus musculus [2] and 414 mg/kg in the data set listed under Mus musculus [4].
The compound `CCC1(C)CCSC1=O` (stereo not given) returned an IC50 in [5] of 330 µM.
`CCC1(CC)CCOC1=O` came in with a TD50 in data set [1] of 416 mg/kg. Further, the results for the ED50 in the data set listed under Mus musculus [2] and in the data set listed under Mus musculus [4] were 463 mg/kg and 191 mg/kg, respectively. Further, in data set [3], the IC50 was found to be 750 µM.
In the data set listed under Mus musculus [6], `CC(C)C1COC(=O)C1` (stereo not given) had a CD50 of 15 mg/kg. The compound further yielded an IC50 in data set [5] of 42000 µM.
As for `CCC1(CC)CCSC1=O`, the TD50 in data set [1] was 285 mg/kg. For the same compound, the IC50 in data set [5] turned out to be 260 µM. Further, the ED50 stood at 374 mg/kg in the data set filed under Mus musculus [2] and 104 mg/kg in the data set filed under Mus musculus [4].
For `CC(C)C1(C(C)C)CCSC1=O` the same measures were more than 500 mg/kg, 74 µM, more than 500 mg/kg and more than 500 mg/kg.
As for `CCC1(C)CCOC1=O` (stereo not given), the Brain concentration in the data set with Mus musculus [7] is recorded as 1.35 mM; in the data set on Mus musculus [8] it was 1.21 mM; in the data set on Mus musculus [9], 1.83 mM; with Mus musculus [10], 0.88 mM; with Mus musculus [11], 2.97 mM. In addition, the TD50 in data set [1] was 621 mg/kg. Besides, the results for the ED50 in the data set filed under Mus musculus [2] and in the data set filed under Mus musculus [4] were more than 500 mg/kg and 259 mg/kg, respectively. This compound also gave an IC50 in [3] of 2300 µM.
`CCC1(C)CSC(=O)C1` (stereo not given) had a CD50 in the data set filed under Mus musculus [6] of 3.5 mg/kg.
In the data set listed under Mus musculus [6], `CCC1(C)CC(=O)OC1(C)C` (stereo not given) returned a CD50 of 8.2 mg/kg. This compound yielded an IC50 in [3] of 22000 µM.
In the case of `CC(C)(C)C1COC(=O)C1` (stereo not given), the CD50 in the data set filed under Mus musculus [6] is 5.5 mg/kg. In [3], the IC50 was 13000 µM.
On to `CCC1(C)COC(=O)C1` (stereo not given), for which the CD50 in the data set listed under Mus musculus [6] was determined as 20 mg/kg. In [5], the IC50 came to 55000 µM.
In data set [1], `CC(C)C1(C)CCOC1=O` (stereo not given) registered a TD50 of 278 mg/kg. The IC50 in data set [5] amounted to 850 µM. Further, the ED50 in the data set listed under Mus musculus [2] was more than 500 mg/kg; in the data set filed under Mus musculus [4] it was 198 mg/kg.
Compound `CC(C)C1(C(C)C)CCOC1=O` registered an IC50 in [5] of 220 µM. For the same compound, in the data set filed under Mus musculus [4], it took a dose of 137 mg/kg to reach the 50% effect level (ED50).
`CC1(C)CCSC1=O` gave a TD50 in data set [1] of 220 mg/kg. In [5], this compound returned an IC50 of 920 µM. Moreover, the median effective dose (ED50) was determined as 369 mg/kg in the data set filed under Mus musculus [2] and 208 mg/kg in the data set filed under Mus musculus [4].

Usually TD50 stands for the dose at which the toxic effect under study appears in half of the subjects. A higher TD50 goes with harm only at a large dose. The term ED50 denotes the dose at which the effect has come halfway, by size or by number of responders. A lower ED50 goes with an effect at a small dose. As a reminder, the IC50 is the concentration needed to halve the response being measured.
